# Compounds with a hit are over-represented: about 1.7% of the library has one in this group of screens.
# PABP1 MLLE inh: inhibitors of microRNA-mediated deadenylation, human PABP1 MLLE binding; P11940; GST-MLLE / FITC-PAM2 fluorescence polarization; inhibition, % at 20 µM; actives 0.36% (n = 360,000); in the data active = inhibition above about 35%, passing the limit was not always enough
# Target sequence (P11940 whole entry, looked up): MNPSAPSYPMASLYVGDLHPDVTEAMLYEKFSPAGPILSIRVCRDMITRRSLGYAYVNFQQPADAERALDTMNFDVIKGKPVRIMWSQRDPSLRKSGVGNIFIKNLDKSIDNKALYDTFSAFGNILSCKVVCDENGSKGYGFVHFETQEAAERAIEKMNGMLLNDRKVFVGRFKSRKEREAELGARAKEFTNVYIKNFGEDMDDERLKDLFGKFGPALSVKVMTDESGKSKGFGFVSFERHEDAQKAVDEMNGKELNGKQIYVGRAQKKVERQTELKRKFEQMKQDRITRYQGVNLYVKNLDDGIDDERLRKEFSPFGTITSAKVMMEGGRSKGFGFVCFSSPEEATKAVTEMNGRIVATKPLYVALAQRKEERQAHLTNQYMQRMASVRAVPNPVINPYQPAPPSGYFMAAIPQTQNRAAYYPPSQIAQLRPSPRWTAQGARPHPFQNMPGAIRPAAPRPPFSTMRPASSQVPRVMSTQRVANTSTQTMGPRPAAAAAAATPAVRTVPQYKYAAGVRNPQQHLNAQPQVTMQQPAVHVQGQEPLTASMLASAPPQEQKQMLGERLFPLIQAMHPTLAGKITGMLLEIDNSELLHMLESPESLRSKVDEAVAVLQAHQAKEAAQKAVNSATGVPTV
# eIF4H FP inh: inhibitors of RNA binding by human eIF4H | Q15056 | actives 0.94% (n = 290,000) | eIF4H fluorescence polarization binding assay | inhibition, % at 35 µM | AID 2012;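 also: calls also rest on retests at 20 µM and on dose response follow-up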
# PABP FP inh: blocks human PABP binding to poly(A) RNA. P11940. fluorescence polarization. inhibition, % at 35 µM. actives 1% (n = 290,000);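 also: calls also rest on retests at 20 µM and on dose response follow-up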
# MT1-MMP act inh: MT1-MMP (human) activation inhibition; P50281; HT1080 RFP-PRO-GFP cells, GFP/RFP ratio fluorescence, overnight; percent of plate control window, DMSO zero; GFP/RFP ratio change, % at 20 µM; actives 0.061% (n = 360,000); AID 651647;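 active = GFP/RFP ratio change of at least 30% with cell ATP level not reduced by more than half and red fluorescence within 50% of control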
#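 Assay system: RFP-PRO-GFP reporter HT1080 cells; read-out basis: GFP/RFP fluorescence ratio; benchmarks: DMSO wells and RFP-L50D-GFP cells; doses: 20 µM single dose, 1% DMSO; schedule: overnight cell settling, then overnight compound exposure, 37 °C, 5% CO2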
# SKN-1 inh: blocks SKN-1 activity in C. elegans | inhibition, % at 21.8 µM | C. elegans VP596 Pgst-4::GFP/RFP ratio, acrylamide-induced, 24 h | actives 0.49% (n = 360,000);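 active = interference check ratio from 0.5 to 1.5 plus GFP to RFP signal ratio inhibition reaching or exceeding a fixed threshold, cut at about 30% in these data, passing the limit was not always enough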
# Numbers stand for hits; - = inactive; ? = inconclusive; . = no result shown; + = active, no number. Unless noted, no rule for the calls is given here.
SMILES,PABP1 MLLE inh,eIF4H FP inh,PABP FP inh,MT1-MMP act inh,SKN-1 inh
CCC(C)(C)NC(=O)C(c1cccn1C)N(C(=O)Cn1nnc2ccccc21)c1ccc(OC)cc1OC (stereo not given),-,-,-,-,43
O=C(NCCc1ccccc1)c1ccc2nc(-c3ccco3)c(-c3ccco3)nc2c1,-,88,90,-,-
COc1ccc(C(=O)NC(=S)NCc2cccnc2)cc1[N+](=O)[O-],38,-,-,-,-
Cc1cc(C(C)(C)C)cc(C)c1S(=O)(=O)N1CCN(C(=O)c2cc([N+](=O)[O-])c[nH]c2=O)CC1,-,-,-,-,-
Cc1cc(NS(=O)(=O)c2ccc(NC(=S)NC(=O)c3ccc(Br)cc3)cc2)no1,42,-,-,-,-
CS(=O)(=O)c1cccc(C(=O)Nc2nnc(C3=COCCO3)o2)c1,41,.,.,-,-
O=C(Cc1ccc2c(c1)CCCC2)Nc1ccccc1Br,38,-,-,-,-
Clc1ccc(CSc2nnc(CNc3cccc(Cl)c3)o2)cc1,-,63,5.5,-,-
Nc1ccc2c(=O)[nH][nH]c(=O)c2c1,-,.,.,-,-
COc1ccc(-c2cn3cccnc3n2)cc1NC(=O)c1cc(OC)c(OC)c(OC)c1,-,+,77,-,-
CCOC(=O)N1CCc2[nH]c3ccc(C)cc3c2C1,56,-,-,-,-
O=C(C1CCCCC1)N1CCN(S(=O)(=O)c2ccc(Cl)cc2)CC1,-,-,-,-,37
O=C(NCC(=O)N1CCOCC1)c1ccc(Cl)c(Cl)c1,-,.,.,-,37
COc1ccc(-c2csc(NC(=O)CSc3n[nH]c(N)n3)n2)cc1,36.9,-,-,-,-
Cc1c(C#N)c(O)n(CCO)c(=O)c1N=Nc1ccccc1,-,-,-,-,40
O=C1COC(c2ccccc2)C2CCCCN12 (stereo not given),-,-,-,-,-
O=C(Nc1nc(-c2cccs2)cs1)c1ccc(Cl)cc1,-,-,-,-,-
O=C1/C(=C/c2ccco2)SC(=S)N1CC1CCCO1 (stereo not given),-,74.4,-,-,-
O=C(NC(=S)Nc1ccc(NC(=O)c2cccs2)cc1)c1cc2ccccc2o1,-,96,25,-,-
COc1ccccc1/C=C/C=N/n1c(-c2n[nH]c3c2CCC3)n[nH]c1=S,-,-,-,-,-
CCC(=O)N1c2ccc(S(=O)(=O)CCC(=O)NC3CCCC3)cc2CC1C (stereo not given),-,-,-,-,-
CCN1C(=O)/C(=C\c2ccc(-c3cccc(C(=O)OC)c3)o2)SC1=Nc1ccc(C(=O)O)cc1,.,-,-,.,.
COC(=O)c1ccc(NS(=O)(=O)c2ccc3[nH]c(=O)oc3c2)cc1,-,66,-,-,-
Cc1cccc(S(=O)(=O)N[C@@H]2CC[C@@H](CCNS(=O)(=O)c3ccccc3F)O[C@@H]2CO)c1,.,.,.,-,-
Cc1c(C)n(CC(O)CN2CCCCCC2)c2ccccc12 (stereo not given),-,-,-,-,-
SMILES,PABP1 MLLE inh,eIF4H FP inh,PABP FP inh,MT1-MMP act inh,SKN-1 inh
CCCCCCCCCCCCCCCC[N+](C)(C)CCl,-,.,.,-,38
O=C(C1CCN(S(=O)(=O)c2c(Cl)cccc2Cl)CC1)N1CCCC1,-,.,.,-,35
COC(=O)c1sc2nc(CSc3ccc(Br)cc3)[nH]c(=O)c2c1C,-,51,17,-,-
Cc1cccc(OCC(=O)N2CCOCC2)c1,-,8.3,99.4,-,-
CCN1CCN(c2nc3c(C)cccn3c(=O)c2/C=C(\C#N)S(=O)(=O)c2ccc(C)cc2)CC1,-,-,-,-,-
CCOc1cccc2sc(N3CCN(C(=O)c4ccc5ncsc5c4)CC3)nc12,-,.,.,-,-
Cc1cccc(N2CCN(c3ccc4cc(S(=O)(=O)N5CCCCC5)ccc4n3)CC2)c1C,-,-,-,-,-
CCCCCCSc1ccc([C@H]2N[C@@](CC(C)C)(C(=O)OC)[C@H]3C(=O)N(C)C(=O)[C@@H]23)cc1OC,-,.,.,-,-
Cc1cc(C(=O)CSc2nnc(-c3ccncc3)n2-c2ccccc2)c(C)n1C,-,120,126,-,-
C/C(=N\O)c1noc(C)c1C(=O)Nc1nccs1,-,-,-,-,-
COc1cccc(-c2ccc(NC(=O)C3CCCN(CCCn4nc(C)cc4C)C3)cc2)c1 (stereo not given),-,-,-,-,-
O=C(NCc1cccs1)c1cc(S(=O)(=O)N2CCOCC2)ccc1N1CCCC1,-,.,.,-,-

# Screens: PubChem BioAssay, Sanford-Burnham Center for Chemical Genomics
